Data as given in PubChem BioAssay.
Active and inactive are the calls of the source.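 How the source made its calls, unless noted: active means inhibition of the reporter signal at or above 50%; inactive means inhibition below 50%.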

Experiments:
[1] = inhibitors of TNFa-induced NFkB p65 translocation, primary screen, imaging, HUVEC, MLSMR starter and 10KST1 sets (AID 438;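 active means inhibition above 20% together with a positive visual image hit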;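 further: compound added about 3h40 before a 20 min TNFalpha stimulation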;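 on inhibition: signal is the nuclear over cytoplasmic p65 intensity ratio per well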); settings: HUVEC TNFa-induced p65 nuclear translocation; cell count: measured here: nuclei count (cytotoxicity indicator), at 2.08 µM; inhibition: at 2 µM, stronger effect = higher value, 0% TNFa-plus-vehicle, 100% no-TNFa wells
[2] = inhibitors of mutant huntingtin aggregation, primary screen, imaging, exon1htt(103Q)mCFP cells, high-content imaging (AID 483;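 active means visual image review flags a hit and inhibition of aggregation exceeds 20%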;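 further: compound exposure lasted 3 days before fixation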;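 on nuclei count: percent of the per-plate median nuclei count of sample wells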); settings: exon1htt(103Q)mCFP cell line, aggregate imaging, at 2 µM; inhibition of aggregation: stronger effect = higher value; nuclei count: measured here: cell count, toxicity
[3] = inhibitors of E-selectin induction by TNFa, primary screen, imaging, HUVEC, immunofluorescence, MLSMR starter and 10KST1 sets (AID 487;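 active means visually confirmed hit in the image check and inhibition above 20%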;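 on inhibition: signal is fraction of cell area covered by stained E-selectin grains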;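 on nuclei count: 100% = median nuclei count of all wells on the same plate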); settings: HUVEC TNFalpha-induced E-selectin immunofluorescence imaging, at 2 µM; inhibition: stronger effect = higher value; nuclei count: measured here: cell number, toxicity
[4] = target: Voltage-gated potassium channel subunit beta-2 (Rattus norvegicus) (UniProt P62483); experiment: KvBeta enzyme negative modulators, primary screen, biochemical, NADPH fluorescence (AID 622;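 active means fluorescence slope higher than the sample average by over 3 SD, cut at about -0.22 in these data, passing the limit was not always enough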;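 further: slope of raw intensity against log time taken from 70 to 1610 s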); settings: recombinant KvBeta, 4-cyanobenzaldehyde reduction, at 10 µM, stronger effect = higher value
[5] = target: Voltage-gated potassium channel subunit beta-2 (Rattus norvegicus) (UniProt P62483); experiment: KvBeta positive modulators, primary screen, biochemical, NADPH fluorescence (AID 623;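 active means NADPH fluorescence slope more negative than the mean of all samples by about 3 SD, 99.7% confidence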;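 further: fluorescence intensity change per second fitted from 20 to 320 s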); settings: Recombinant KvBeta, NADPH fluorescence decrease slope, 10 min; at 10 µM; stronger effect = lower value
[6] = target: Muscarinic acetylcholine receptor M4 (Homo sapiens) (UniProt P08173); experiment: compounds altering M4/GIRK thallium flux, either direction, primary screen, M4 allosteric agonist project, cell-based, HEK293 M4/GIRK, BTC-AM (AID 625;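 active means fluorescence slope after compound addition differing from the mean of all tested samples at 99.7% confidence, mostly higher but some lower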;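 further: thallium influx through GIRK channels coupled to M4 in HEK293 cells with BTC-AM dye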); settings: at 10 µM, actives lie on both sides
Summary of the method: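 System: HEK293 cells with M4 receptor and GIRK channels | Incubation: Cells overnight at 37 °C, BTC-AM loading 1 h, reads 2 min total | Technique: Kinetic BTC-AM fluorescence sampled at 1 Hz, 10 s pre-addition baseline | Measure: Post-addition slope, 15–24 s, of baseline-normalized fluorescence | Control set: Carbachol positive, DMSO negative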

[7] = inhibitors of Sendai virus-induced IRF3 signaling, primary screen, TLR/RLR signaling modifier project, cell-based, Sendai virus stimulus, luciferase, 10K MLSCN set (AID 602276;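 active means inhibition at or above 50% at 10 µM; inactive means inhibition below 50%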;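 further: firefly luciferase from ISG56 promoter only with Renilla not read in this screen; 0% = Sendai virus plus DMSO and 100% = medium plus DMSO without virus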); settings: HEK293 RL24 IRF3 luciferase reporter, at 10 µM, stronger effect = higher value
[8] = inhibitors of poly I:C-induced TLR3 signaling, primary screen, cell-based, poly I:C stimulus, luciferase, 10K MLSCN set (AID 602277); settings: HEK293-TLR3 RL24 IRF3 luciferase reporter, at 10 µM, stronger effect = higher value

Sequence of Voltage-gated potassium channel subunit beta-2 (Rattus norvegicus) (P62483 whole entry, looked up): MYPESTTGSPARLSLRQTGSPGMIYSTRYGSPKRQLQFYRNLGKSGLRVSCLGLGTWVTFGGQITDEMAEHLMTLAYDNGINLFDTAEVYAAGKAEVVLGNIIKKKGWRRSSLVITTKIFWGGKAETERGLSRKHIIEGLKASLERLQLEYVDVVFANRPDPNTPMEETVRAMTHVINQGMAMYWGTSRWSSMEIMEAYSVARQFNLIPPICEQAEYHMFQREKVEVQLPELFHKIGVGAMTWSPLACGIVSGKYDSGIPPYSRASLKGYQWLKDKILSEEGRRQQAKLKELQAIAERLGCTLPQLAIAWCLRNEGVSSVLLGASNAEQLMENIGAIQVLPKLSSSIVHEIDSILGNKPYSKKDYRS
Sequence of Muscarinic acetylcholine receptor M4 (Homo sapiens) (P08173 whole entry, looked up): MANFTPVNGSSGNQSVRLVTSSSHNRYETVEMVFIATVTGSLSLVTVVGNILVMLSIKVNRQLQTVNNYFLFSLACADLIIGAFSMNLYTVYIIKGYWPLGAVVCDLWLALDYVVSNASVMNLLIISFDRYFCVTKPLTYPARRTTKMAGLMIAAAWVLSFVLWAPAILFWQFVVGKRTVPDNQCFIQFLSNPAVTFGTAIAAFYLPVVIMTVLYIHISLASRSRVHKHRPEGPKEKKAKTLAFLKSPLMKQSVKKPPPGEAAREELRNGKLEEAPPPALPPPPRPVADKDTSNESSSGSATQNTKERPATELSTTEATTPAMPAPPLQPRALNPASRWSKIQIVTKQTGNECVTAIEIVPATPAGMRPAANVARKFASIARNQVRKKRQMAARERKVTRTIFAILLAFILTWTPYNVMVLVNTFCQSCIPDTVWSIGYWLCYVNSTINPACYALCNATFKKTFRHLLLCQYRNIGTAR

Compound | cell count [1] | inhibition [1] | inhibition of aggregation [2] | nuclei count [2] [%] | inhibition [3] | nuclei count [3] [%] | fluorescence slope [4] | NADPH fluorescence slope [5] | fluorescence slope [6] | inhibition [7] | inhibition [8]
CN(C(=O)COC(=O)C1CCN(S(=O)(=O)c2cccs2)CC1)C1CCS(=O)(=O)C1 (configuration not stated) | 385 | -2.7% (inactive) | 6% (inactive) | 51.8 | -190% (inactive) | 120 | -0.571 (inactive) | -4.2e-05 (inactive) | 0.00447 (inactive) | -5.26% (inactive) | 1.49% (inactive)
COc1cccc(CNC(=O)C2CCN(S(=O)(=O)c3ccc(F)cc3)CC2)c1 | 603 | 9.6% (inactive) | 5.3% (inactive) | 103 | -47.8% (inactive) | 123 | -0.553 (inactive) | -5.5e-05 (inactive) | 0.00553 (inactive) | 19.5% (inactive) | 20.1% (inactive)
O=S(=O)(c1ccc(OCC(O)CN2CCN(c3ccccc3)CC2)cc1)N1CCOCC1 (configuration not stated) | 603 | -34.9% (inactive) | -19.9% (inactive) | 104 | -19.7% (inactive) | 108 | -0.214 (inactive) | -1.7e-05 (inactive) | 0.00626 (inactive) | 13.5% (inactive) | -5.1% (inactive)
Cn1cnnc1SCC(=O)Nc1ccccc1Sc1ccccc1 | 740 | 4% (inactive) | -6.3% (inactive) | 93.3 | -36.2% (inactive) | 127 | -0.215 (inactive) | -2.9e-05 (inactive) | 0.00628 (inactive) | 13.5% (inactive) | 8.17% (inactive)
c1ccc(-c2cc3c(nn2)CCc2nonc2-3)cc1 | 339 | 2.4% (inactive) | 19.1% (inactive) | 100 | -9.2% (inactive) | 111 | -0.543 (inactive) | -0.00017 (inactive) | 0.00417 (inactive) | -15.2% (inactive) | -31.9% (inactive)
CCOc1ccc2cc(C#N)c(SCC(=O)N3CCCC3)nc2c1 | 451 | -6.5% (inactive) | 3.1% (inactive) | 99.8 | -32% (inactive) | 109 | -0.551 (inactive) | -5.2e-05 (inactive) | 0.00682 (inactive) | -13.8% (inactive) | -15.2% (inactive)
Cc1ccc(C(=O)NC2CC3CCCC(C2)N3C(=O)NC2CCCCC2)cc1 (configuration not stated) | 391 | -5% (inactive) | 0.8% (inactive) | 98.7 | -32.5% (inactive) | 80.8 | -0.559 (inactive) | 5.4e-08 (inactive) | 0.00417 (inactive) | -0.377% (inactive) | 9.12% (inactive)
Cc1nc2cc(NC(=O)N3CC4(C)CC3CC(C)(C)C4)ccc2n1C (configuration not stated) | 657 | 2.1% (inactive) | 6.5% (inactive) | 104 | 11.9% (inactive) | 105 | -0.484 (inactive) | -8.2e-05 (inactive) | 0.00526 (inactive) | -4.69% (inactive) | 16.4% (inactive)
O=C(NC1(C(F)(F)F)NC(=O)N(Cc2ccco2)C1=O)c1cccnc1 (configuration not stated) | 495 | 1.8% (inactive) | 1.2% (inactive) | 104 | -26.5% (inactive) | 122 | -0.461 (inactive) | -8.5e-05 (inactive) | 0.00405 (inactive) | 9.43% (inactive) | 12.8% (inactive)
COCCN1C(=O)C(=O)/C(=C(/O)c2cccc(OC)c2)C1c1ccncc1 (configuration not stated) | 272 | 22.2% (inactive) | 17.9% (inactive) | 95.1 | 54.5% (inactive) | 92.1 | -0.578 (inactive) | -8.8e-06 (inactive) | 0.00539 (inactive) | 13.1% (inactive) | 15.1% (inactive)
O=C(O)CCC(=O)Nc1nc(-c2ccccc2)cs1 | 546 | -24.7% (inactive) | -8.2% (inactive) | 110 | 4.3% (inactive) | 147 | -0.449 (inactive) | 0.00011 (inactive) | 0.00599 (inactive) | 16.3% (inactive) | 23.8% (inactive)
Cc1ccc(-c2ccc(=O)n(CCC(=O)NCc3ccccn3)n2)cc1 | 366 | -15.6% (inactive) | -2.2% (inactive) | 99.9 | -2.7% (inactive) | 108 | -0.534 (inactive) | -3e-05 (inactive) | 0.00635 (inactive) | 14.5% (inactive) | 21.8% (inactive)
CCc1nc(N[C@@H](Cc2c[nH]c3ccccc23)C(=O)O)c2oc3ccccc3c2n1 | 570 | -0.4% (inactive) | -19.4% (inactive) | 101 | -59.6% (inactive) | 98.6 | -0.4 (inactive) | 4.2e-05 (inactive) | 0.00556 (inactive) | 10.8% (inactive) | 9.74% (inactive)
CCOCCCNc1ncnc2c1[nH]c1ccccc12 | 252 | 7.8% (inactive) | -7.5% (inactive) | 72.9 | -49.2% (inactive) | 109 | -0.513 (inactive) | -0.000137 (inactive) | 0.00341 (inactive) | -24.7% (inactive) | -100% (inactive)
CC(=O)Nc1nc(C)c(-c2csc(Nc3ccc(O)cc3)n2)s1 | 547 | 1.5% (inactive) | 33.1% (inactive) | 99.7 | -154% (inactive) | 164 | -0.556 (inactive) | -2.7e-05 (inactive) | 0.00314 (inactive) | 20.1% (inactive) | 9.01% (inactive)
COC(=O)c1ccc(CSc2ncnc3c2nnn3-c2ccc(OC)cc2)o1 | 444 | 3.3% (inactive) | -13.1% (inactive) | 95 | -43.8% (inactive) | 113 | -0.577 (inactive) | -2.7e-05 (inactive) | 0.00411 (inactive) | 1.55% (inactive) | -32.3% (inactive)
Cn1c(=O)c2c(nc(N3CCCCC3)n2CCSc2nc3ccccc3o2)n(C)c1=O | 248 | -3.6% (inactive) | 2.8% (inactive) | 71.3 | 28.4% (inactive) | 94.2 | -0.451 (inactive) | 4.5e-05 (inactive) | 0.00597 (inactive) | -13.5% (inactive) | -11.3% (inactive)
CC1CCCC(NC(=O)CN2CCN(Cc3ccc(Cl)cc3)C2=O)C1C (configuration not stated) | 512 | -6% (inactive) | -24.6% (inactive) | 58.8 | -27.1% (inactive) | 98 | -0.553 (inactive) | -3.7e-05 (inactive) | 0.00646 (inactive) | 14.7% (inactive) | 20.9% (inactive)
Cn1c(=O)cc(SCC(=O)NCC2CCCO2)c2ccc(Cl)cc21 (configuration not stated) | 467 | -11.6% (inactive) | 3.4% (inactive) | 107 | 26.9% (inactive) | 93.8 | -0.549 (inactive) | -3.4e-05 (inactive) | 0.00522 (inactive) | 10.3% (inactive) | 9.81% (inactive)
Cn1c(=O)c2ncn(CC(=O)NCCOc3ccccc3)c2n(C)c1=O | 503 | -4.4% (inactive) | -3.1% (inactive) | 98 | 43% (inactive) | 91.5 | -0.52 (inactive) | 2.9e-06 (inactive) | 0.00467 (inactive) | 18% (inactive) | 14.3% (inactive)
COc1cc2c(cc1OC)C(c1cc(OC)c(OC)c(OC)c1)NCC2 (configuration not stated) | 514 | 1.8% (inactive) | 10.4% (inactive) | 104 | -28.8% (inactive) | 102 | -0.546 (inactive) | -2.1e-05 (inactive) | 0.00597 (inactive) | 15.4% (inactive) | 20.5% (inactive)
NC(=O)C1(N2CCCCC2)CCN(Cc2ccccc2Cl)CC1 | 438 | 0.3% (inactive) | -1% (inactive) | 98 | 3.4% (inactive) | 103 | -0.233 (inactive) | -2.8e-05 (inactive) | 0.0052 (inactive) | 12.3% (inactive) | 19.9% (inactive)
COC(=O)Cc1c(C)nc2nc(-c3ccccc3)[nH]n2c1=O | 615 | 1.9% (inactive) | 18.9% (inactive) | 68 | -15.7% (inactive) | 97.2 | -0.474 (inactive) | -9.1e-06 (inactive) | 0.00459 (inactive) | 0.882% (inactive) | 6.76% (inactive)
COc1ccccc1NC(=O)c1ccc(NC(=O)CSc2nnnn2C)cc1 | 253 | -3.2% (inactive) | -0.5% (inactive) | 85.1 | -63% (inactive) | 100 | -0.385 (inactive) | -7.2e-05 (inactive) | 0.00533 (inactive) | 12.1% (inactive) | 25.6% (inactive)
CC(NC(=O)c1ccco1)C(c1cccs1)N1CCN(c2ccc(F)cc2)CC1 (configuration not stated) | 519 | -0.2% (inactive) | -0.1% (inactive) | 82 | -22.2% (inactive) | 114 | -0.489 (inactive) | 0.000157 (inactive) | 0.00654 (inactive) | 11.9% (inactive) | 12.2% (inactive)
Cc1ccc(S(=O)(=O)NC(C(=O)OCC(=O)NC2CCS(=O)(=O)C2)C(C)C)cc1 (configuration not stated) | 654 | -10.1% (inactive) | 9.6% (inactive) | 93.4 | -40.2% (inactive) | 109 | -0.578 (inactive) | 9.1e-06 (inactive) | 0.0094 (inactive) | -14% (inactive) | 18.4% (inactive)
Cc1cc(S(=O)(=O)NC2CCCCC2)ccc1OCC(=O)NCc1ccccn1 | 346 | -8.6% (inactive) | 7.8% (inactive) | 96.4 | -70.2% (inactive) | 106 | -0.607 (inactive) | 5.7e-06 (inactive) | 0.0059 (inactive) | 20.7% (inactive) | 34% (inactive)
